ChEMBL document CHEMBL1124181, “Imidazo[1,2-a]pyrimidines and imidazo[1,2-a]pyrazines: the role of nitrogen position in inotropic activity” (1988)

How the values were obtained:
Canis familiaris = assay: Tested in anesthetized dog for its inotropic activity after intravenous administration; assay type: functional; conditions: Canis lupus familiaris
Outline: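 Mongrel dogs of either sex (7-14 kg), anesthetized with sodium pentobarbital (35 mg/kg iv). Dosing was via a femoral vein cannula. Contractility was measured by a Walton-Brodie strain-gauge arch on the right ventricle (tension 50 g); heart rate by cardiometer; lead II ECG. Doses of 0.01 to 8.0 mg/kg iv were given in increasing steps at 5-min intervals. Peak responses are reported as mean ± SEM (n = 4) or mean ± range (n = 2).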

Felis catus = species on record: Felis catus; assay: Inotropic activity in cat papillary muscle at 10e-5 M expressed as percent of control; assay type: functional
Outline: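 Isolated-tissue bath preparation with contractions recorded on a polygraph. Compounds were dissolved in DMSO and added cumulatively, each concentration being allowed to produce its maximal response before the next higher one was added.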

Row | Structure (SMILES) | ED50 (Canis familiaris) [mg/kg] | Inotropic activity (% of control) (Felis catus) [%]
1 | COc1ccc(-c2nc3cc[nH]cc-3n2)c(OC)c1 | 0.3 | 158
2 | COc1ccc(-c2cn3cccnc3n2)c(OC)c1 |  | 136
3 | COc1cc(SC)ccc1-c1cn2ccncc2n1 | 0.5 | 140
4 | COc1ccc(-c2cn3ccccc3n2)c(OC)c1 |  | 98
5 | COc1ccc(-c2cn3ncccc3n2)c(OC)c1 |  | 115
6 | COc1ccc(-c2cn3nccnc3n2)c(OC)c1 |  | 130
7 | COc1ccc(-c2cn3cnccc3n2)c(OC)c1 |  | 114
8 | COc1cc(S(C)(=O)=O)ccc1-c1cn2ccncc2n1 | 0.02 | 180
9 | COc1cc(SC)ccc1-c1nc2cc[nH]cc-2n1 | 0.2 | 143
10 | COc1cc([S+](C)[O-])ccc1-c1cn2ccncc2n1 (stereo not drawn) | 0.1 | 161
11 | COc1ccc(-c2cn3ccncc3n2)c(OC)c1 | 0.7 | 145
12 | COc1ccc(-c2nc3ccc[nH]c-3n2)c(OC)c1 |  | 146
13 | COc1cc(S(C)(=O)=O)ccc1-c1nc2ccncc2[nH]1 | 0.02 | 176
14 | COc1cc([S+](C)[O-])ccc1-c1nc2cnccc2[nH]1 (stereo not drawn) [ISOMAZOLE] | 0.03 | 172
15 | COc1cc([S+](C)[O-])ccc1-c1nc2cccnc2[nH]1 (stereo not drawn) [SULMAZOLE] |  | 112
